The test system of data set [1] is A2780 (ovarian carcinoma) cells. Kind of data set: MTT assay, A2780 cells. It is filed as cell-based, Human. The conditions noted are these: read-out: IC50 A2780, 96 h exposure. In outline:
(§1)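 Cells were kept in MEM with 10% heat-inactivated FBS, 1 mM pyruvate, 4 mM L-glutamine and 1% NEAA at 37 °C, 5% CO2. Seeding by trypsinization was SW480 2.5 × 103 and A2780 5.0 × 10^3 cells/well, with 24 h preincubation and 96 h exposure to serial dilutions. MTT was added for 4 h, formazan dissolved in DMSO, and read at 550 nm (reference 690 nm). IC50 was interpolated from T/C curves using ≥3 experiments, ≥6 replicates each.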
(Tetrazolium dyes change colour on reduction, which living cells bring about.)

Data set [2] is described as follows: n-octanol/water partition coefficient, shake flask method. It is filed as physicochemical. The following applies: values of the aqua complexes. Summed up:
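Partition was measured by the shake-flask method. For the octanol phase, UV/vis was read at each complex's absorption maximum against n-octanol standards from 1 to 100 μM. For the aqueous phase, ruthenium was measured by ICP-MS (101Ru and 102Ru) with external calibration from 1 to 30 ppb. These samples were prepared in 5% HNO3 with 1 ppb 185Re as internal standard.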

Data set [3] relates to SW480 (colon carcinoma) cells. Kind of data set: MTT assay, SW480 cells. Type of data set: cell-based, Human. The following applies: read-out: IC50 SW480, 96 h exposure. Summed up:
as §1

For data set [4], the system named is thymidine 5′-monophosphate (TMP). Kind of data set: Nucleotide binding by 1H and 31P NMR, TMP.
The subject of data set [5] is guanosine 5′-monophosphate (GMP). The data set is described as follows: Nucleotide binding by 1H and 31P NMR, GMP. The following applies: ratio complex/nucleotide.
The test system of data set [6] is uridine 5′-monophosphate (UMP). Kind of data set: Nucleotide binding by 1H and 31P NMR, UMP.
For data set [7], the system named is cytidine 5′-monophosphate (CMP). The data set is described as follows: Nucleotide binding by 1H and 31P NMR, CMP.
In data set [8] the test system is adenosine 5′-monophosphate (AMP). The data set is described as follows: Nucleotide binding by 1H and 31P NMR, AMP. The conditions noted are these: ratio complex/nucleotide.
The conditions of data set [9]: mononuclear analogue; cited from earlier work.
Data set [10] deals with A2780 (ovarian carcinoma) cells. The following applies: read-out: IC50 A2780; cited from earlier work.
Data set [11] concerns RT-4 (bladder cancer) cells. The conditions noted are these: read-out: IC50 RT-4; crystal violet; cited from earlier work.
Data set [12] deals with A-427 (lung cancer) cells. The following applies: read-out: IC50 A-427; crystal violet; cited from earlier work.
Data set [13] deals with SISO-oxo oxoplatin-resistant cells. Kind of data set: Crystal violet assay, SISO-oxo. It is filed as cell-based, Human. The following applies: for Resistance factor SISO-oxo: SISO-oxo versus SISO; for IC50: read-out: IC50 SISO-oxo, crystal violet, 96 h, oxoplatin-resistant line. Summed up:
(§2)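 Resistant sublines were derived in-house by weekly exposure to rising oxoplatin concentrations over several months. Cells grew as adherent cultures in RPMI with 10% heat-inactivated FBS and penicillin/streptomycin at 37 °C, 5% CO2. After seeding at 1.0 × 10^3 cells/well and 24 h preincubation, cells had 96 h exposure to 20 mM DMF stocks diluted 1000-fold in medium. Crystal violet was redissolved in 70% ethanol and read at 570 nm.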

In data set [14] the test system is KYSE70-oxo oxoplatin-resistant cells. Kind of data set: Crystal violet assay, KYSE70-oxo. Type of data set: cell-based, Human. The conditions noted are these: for Resistance factor KYSE70-oxo: KYSE70-oxo versus KYSE70; for IC50: read-out: IC50 KYSE70-oxo, crystal violet, 96 h, oxoplatin-resistant line. Summed up:
as §2

Data set [15] concerns LCLC-103H (lung cancer) cells. The following applies: read-out: IC50 LCLC-103H; crystal violet; cited from earlier work.
The subject of data set [16] is DAN-G (pancreatic cancer) cells. The following applies: read-out: IC50 DAN-G; crystal violet; cited from earlier work.
Data set [17] has as its system 5637-oxo oxoplatin-resistant cells. Kind of data set: Crystal violet assay, 5637-oxo. Type of data set: cell-based, Human. The conditions noted are these: for Resistance factor 5637-oxo: 5637-oxo versus 5637; for IC50: read-out: IC50 5637-oxo, crystal violet, 96 h, oxoplatin-resistant line. Summed up: as §2
Data set [18] has as its system SISO (cervical cancer) cells. The data set is described as follows: Crystal violet assay, SISO. Type of data set: cell-based, Human. The conditions noted are these: read-out: IC50 SISO, 96 h. In outline:
(§3)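 Crystal violet assay after 24 h preincubation. Adherent cells grown in RPMI with 10% heat-inactivated FBS and penicillin/streptomycin at 37 °C, 5% CO2; MCF-7 medium also had 1 mM sodium pyruvate and 1% nonessential amino acids. Seeding was 1.0 × 10^3 cells/well, or 250 cells/well for LCLC-103H. 20 mM DMF stocks were diluted 1000-fold in medium with 10% FCS for 96 h exposure. Bound dye was redissolved in 70% ethanol and read at 570 nm.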

For data set [19], the system named is 5637 (bladder cancer) cells. Kind of data set: Crystal violet assay, 5637. It is filed as cell-based, Human. The conditions noted are these: read-out: IC50 5637, 96 h. In outline:
as §3

Data set [20] has as its system KYSE70 (esophagus cancer) cells. Kind of data set: Crystal violet assay, KYSE70. It is filed as cell-based, Human. The following applies: read-out: IC50 KYSE70, 96 h. Summed up:
as §3

Data set [21] relates to LCLC-103H (lung cancer) cells. The data set is described as follows: Crystal violet assay, LCLC-103H. Type of data set: cell-based, Human. The following applies: read-out: IC50 LCLC-103H, 96 h. Summed up: as §3
In data set [22] the test system is A-427 (lung cancer) cells. Kind of data set: Crystal violet assay, A-427. Type of data set: cell-based, Human. The following applies: read-out: IC50 A-427, 96 h. Summed up: as §3
The test system of data set [23] is MCF-7 (breast cancer) cells. Kind of data set: Crystal violet assay, MCF-7. The conditions noted are these: read-out: IC50 MCF-7, 96 h. It is filed as cell-based, Human. In outline:
as §3

Data set [24] has as its system DAN-G (pancreatic cancer) cells. Kind of data set: Crystal violet assay, DAN-G. Type of data set: cell-based, Human. The conditions noted are these: read-out: IC50 DAN-G, 96 h. Summed up:
as §3

Data set [25] concerns RT-4 (bladder cancer) cells. Kind of data set: Crystal violet assay, RT-4. It is filed as cell-based, Human. The conditions noted are these: read-out: IC50 RT-4, 96 h. In outline: as §3

The text below walks through data of article PMC2819033 (Journal of medicinal chemistry, 2009).

Where two headings read alike, the source gives them in different places.

On to `Cc1c([O-])c(=O)ccn1CCn1ccc(=O)c([O-])c1C.Cc1ccc(C(C)C)cc1.Cc1ccc(C(C)C)cc1.[Cl-].[Cl-].[Ru+2].[Ru+2]` [1c, 1,2-Bis{chlorido[3-(oxo-κO)-2-methyl-4(1H)-pyridinonato-κO4](η ^6-p-cymene)ruthenium(II)}ethane], for which, in data set [1], the 50% inhibitory concentration (IC50) (as a rule, the concentration that inhibits the measured activity by half) was determined as 84 ± 3 µM. In data set [2], the “log Poct/water ICP-MS” value was −1.42 and the “log Poct/water UV/vis” value is listed as −1.42. The 50% inhibitory concentration (IC50) in [3] was determined as 76 ± 4 µM.
Regarding `Cc1c([O-])c(=O)ccn1CCCCCCCCn1ccc(=O)c([O-])c1C.Cc1ccc(C(C)C)cc1.Cc1ccc(C(C)C)cc1.[Cl-].[Cl-].[Ru+2].[Ru+2]` [5c, 1,8-Bis{chlorido[3-(oxo-κO)-2-methyl-4(1H)-pyridinonato-κO4](η ^6-p-cymene)ruthenium}octane], the 50% inhibitory concentration (IC50) in data set [1] worked out at 5.7 ± 0.5 µM. In addition, in data set [2], the “log Poct/water ICP-MS” value was −1.28 and the “log Poct/water UV/vis” value is −1.23. Besides, the “reaction with TMP” value in data set [4] is on record as “no reaction was observed”. For the same compound, the “formation of GMP adducts” value in data set [5] is “proceeded rapidly and quantitatively up to a ratio of 2:1”. For the same compound, the “reaction with UMP” value in data set [6] is “no reaction was observed”. Moreover, in data set [3], the half-inhibitory concentration (IC50) came out at 2.5 ± 0.2 µM. In addition, the “reaction with CMP” value in data set [7] is recorded as “no reaction was observed”. Moreover, the “formation of AMP adducts” value in data set [8] is “proceeded rapidly and quantitatively up to a ratio of 2:1”.
`Cc1ccc(C(C)C)cc1.Cc1occc(=O)c1[O-].[Cl-].[Ru+2]` [[RuCl(cym)(mal)] 8, chlorido(maltolato-κO^2)(η^6-p-cymene)ruthenium(II)]: the pKa values in data set [9] was 9.23. Further, the IC50 in data set [10] and in [3] was above 100 µM in each case.
As to `N.N.[Cl][Pt][Cl]` [cisplatin], the IC50 in [11] is 1610 ± 160 nM; in [12], 1960 ± 540 nM; in data set [13], 580 ± 80 nM; in data set [14], 1.7 ± 0.4 µM; in data set [15], 900 ± 190 nM; in data set [16], 730 ± 340 nM. For the same compound, the IC50 in data set [17] was determined as 1.1 ± 0.4 µM; in data set [18] it was 280 ± 40 nM; in [19] it was 370 ± 10 nM; in [20], 720 ± 110 nM. For the same compound, the “Resistance factor SISO-oxo” value in [13] is listed as 2.1. For the same compound, the “Resistance factor KYSE70-oxo” value in data set [14] is recorded as 2.4. Moreover, the “Resistance factor 5637-oxo” value in data set [17] amounted to 2.9.
With `CCCn1ccc(=O)c([O-])c1C.Cc1ccc(C(C)C)cc1.[Cl-].[Ru+2]` [compound 7, chlorido[2-methyl-3-(oxo-κO)-1-propyl-4(1H)-pyridinonato-κO4](η^6-p-cymene)ruthenium(II)], the half-inhibitory concentration (IC50) was determined as 88 ± 12 µM in data set [1] and 42 ± 1 µM in data set [3].
With `N.N.[Cl-].[Cl-].[OH-].[OH-].[Pt+4]` [oxoplatin], the “Resistance factor SISO-oxo” value in data set [13] is on record as 3.1. Besides, the IC50 in data set [13] came to 5200 ± 900 nM; in data set [14] it was 8.8 ± 5.2 µM; in [21], 17.2 ± 5.1 µM; in data set [17] it was 10.6 ± 1.3 µM; in data set [22] it was 13 ± 2.7 µM; in data set [18] it was 1700 ± 400 nM. The half-inhibitory concentration (IC50) in data set [23] was determined as 5.5 ± 1.1 µM; in data set [19], 3100 ± 1500 nM; in data set [20] it was 4200 ± 2800 nM; in [24], 11.8 ± 3.2 µM; in data set [25], 26 ± 8 µM. Besides, the “Resistance factor KYSE70-oxo” value in data set [14] was 2.1. Also, the “Resistance factor 5637-oxo” value in data set [17] is recorded as 3.4.
